Bioassay records (PubChem BioAssay)
In the library only some 2.7% were active in any assay of this set; here they are far more common.
TCR CD3 inh: inhibitors of human TCR-CD3 interaction, primary screen, biochemical, fluorescence, TAMRA-labeled TCR probe; T-cell receptor (TCR); inhibition, % at 9.4 µM; 0.37% of 360,000 active; in the data active = inhibition above about 19%;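 also: recombinant mutant TCR 2C K166C tagged with TAMRA read by polarization; 0% = receptor in buffer alone and 100% = receptor with positive control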
PRMT1 FP inh: PRMT1 methyltransferase inhibitors, primary screen, biochemical, fluorescence polarization. 1.3% of 370,000 active. inhibition, % at 2.79 µM. recombinant PRMT1, activity-based probe fluorescence polarization;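 active = inhibition above about 21% made by adding two undisclosed values, limit read from the data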
Target sequence (Q99873 whole entry, looked up): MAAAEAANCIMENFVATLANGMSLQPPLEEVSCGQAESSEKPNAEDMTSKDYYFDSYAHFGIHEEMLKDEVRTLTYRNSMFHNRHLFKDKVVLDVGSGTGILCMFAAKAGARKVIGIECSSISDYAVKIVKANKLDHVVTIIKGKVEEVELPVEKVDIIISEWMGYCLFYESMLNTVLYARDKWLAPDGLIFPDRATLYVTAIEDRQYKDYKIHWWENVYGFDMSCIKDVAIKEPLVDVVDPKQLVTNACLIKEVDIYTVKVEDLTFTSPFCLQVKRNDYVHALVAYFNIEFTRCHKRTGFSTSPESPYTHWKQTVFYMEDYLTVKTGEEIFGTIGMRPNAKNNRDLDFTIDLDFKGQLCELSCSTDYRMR
HTRA1 inh: HTRA1 serine protease inhibitors, primary screen, biochemical, fluorescence polarization, HTS; AID 504803, 2011; 0.5% of 340,000 active; inhibition, % at 5.96 µM; recombinant HTRA1, FP-rhodamine activity-based probe; Q92743; in the data active = inhibition above about 36%;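 also: 0% = enzyme with DMSO and 100% = wells lacking enzyme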
ABHD4 inh: ABHD4 inhibitors, primary screen, biochemical, fluorescence polarization, mouse; purified mABHD4, FP-Rh probe fluorescence polarization; inhibition, % at 8.92 µM; 0.54% of 370,000 active; AID 720543, 2013;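 active = inhibition exceeding the mean over every tested compound plus 3 SD, cut at about 30% in these data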;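 also: 0% = plate median of compound wells and 100% = S159A mutant with DMSO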
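Test system: mABHD4 protein | Buffer or medium: HEPES pH 7.0 buffer, 150 mM NaCl, 0.01% Pluronic F-127 | Probe or stimulus: FP-Rh fluorescent activity-based probe, added after compound pre-incubation | Timing: Pre-incubation 45 min, probe exposure 60 min, at 25 °C | Technique: Fluorescence polarization, excitation 525 nm, emission 598 nm, BODIPY TMR filters | Repeats: Single well per compound (singlicate)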
SIAE primary: human SIAE inhibitors, primary screen, biochemical, fluorescence polarization, FP-Rh probe, 1536-well HTS | Sialate O-acetylesterase (Homo sapiens), Q9HAT2 | SIAE FP-Rh probe binding | inhibition, % at 9.66 µM | 0.69% of 370,000 active;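 active = inhibition above a cutoff: mean of compounds within the control limits plus 3 SD of those, cut at about 17% in these data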;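 also: 0% = plate median of compound wells and 100% = probe without SIAE protein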
PRMT1 inh conf: PRMT1 methyltransferase inhibitors, confirmation, biochemical, fluorescence polarization, triplicate. shares compounds with PRMT1 FP inh. recombinant His-PRMT1, activity-based probe fluorescence polarization. inhibition, % at 2.79 µM. 42% of 3,300 active. AID 687036, 2013;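 active = mean inhibition across replicates above the hit cutoff derived for the earlier primary screen, cut at about 22% in these data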
Active calls of the source: *; nt = no result given.

SMILES	TCR CD3 inh	PRMT1 FP inh	HTRA1 inh	ABHD4 inh	SIAE primary	PRMT1 inh conf
CC(=O)Nc1ccc(SCC(=O)c2cc(C)ccc2C)cc1	10	29*	-10	-4	-9	25*
COC(=O)c1ccc(CCc2cc(O)c(Br)cc2O)cc1	-9	103*	-5	2	9	72*
CCN(CC)c1ccc(SS(=O)(=O)O)cc1	4	75*	-4	2	7	83*
Cc1ccc(C=Nn2c(-c3n[nH]c4c3CCC4)n[nH]c2=S)s1	nt	29*	nt	-4	3	4
O=C(CC1SC(=O)N(c2ccccc2)C1=O)Nc1ccc(Br)cc1 (centres undefined)	-16	32*	nt	-18	-1	102*
CN(CC(=O)Nc1ccc(F)cc1)C(=O)CSc1nc2ncc(Cl)cc2[nH]1	2	-5	10	1	8	nt
NC(=O)c1c(N)[nH]c(C(=O)c2ccccc2)c1-c1ccccc1Br	5	-5	nt	-34	-8	nt
O=C(O)/C=C/C(=O)c1ccc2c(c1)NC(=O)CO2	-4	35*	5	-2	-9	47*
N#Cc1ccc(COC(=O)CCc2c[nH]c3ccccc23)cc1	-4	4	3	-4	9	nt
COc1ccc(NC(=O)CSC2CC(=O)N(c3ccc4c(c3)OCCO4)C2=O)cc1 (centres undefined)	2	36*	-10	-5	-2	23*
CNC(=O)CSc1nc2c([nH]c3ccccc32)c(=O)n1CCOC	-4	3	3	3	-1	nt
Cc1c(NC(=O)CN2CCN(c3ccc([N+](=O)[O-])cc3)CC2)c(=O)n(-c2ccccc2)n1C	-2	0	-4	1	-2	nt
O=C(O)CNC(=O)CC1S/C(=N/N=C2\CSC(=O)N2)NC1=O (centres undefined)	0	38*	3	4	3	22*
CCn1c(CNC(=O)c2ccc(OC)cc2)nnc1SCC(=O)c1ccccc1	-2	9	8	7	-5	nt
CCOc1ccc(N2C(=O)CC(NCC3CCCO3)C2=O)cc1 (centres undefined)	-5	80*	-4	-9	2	4
CC1(C)Cc2c(c(N3CCOCC3)nc3sc(C(=O)Nc4cccc(Cl)c4)c(N)c23)CO1	-3	8	-6	1	0	nt
COc1ccc(NC(=O)c2ccc(NC(=O)CN3CCN(c4ccc(O)cc4)CC3)cc2)cc1	4	34*	-1	2	6	7
C/C=C/c1cccc(-c2nc(C(=O)NC3CCC3)cc3c2[C@@H](CCO)N(S(=O)C(C)(C)C)C3)c1 (some centres undefined)	-10	4	nt	5	-1	nt
CC1(C(=O)Nc2ccc(Cl)c(Cl)c2)CCN1Cc1ccccc1OC(F)F (centres undefined)	-6	12	nt	-17	-8	nt
COCCCNC1=C(Cl)C(=O)c2ccccc2C1=O	7	-2	8	3	-4	nt
CN(CC(=O)Nc1cccc(F)c1)C(=O)CCSc1ccc(F)cc1	7	-2	0	-2	-3	nt
Cc1onc(-c2c(F)cccc2Cl)c1C(=O)N=C(N)N1CCCC1	0	3	-6	-1	-3	nt
Cc1cccc(N2C(=O)CC(Sc3nc(C)cc(C)n3)C2=O)c1 (centres undefined)	7	2	-3	-1	-6	nt
Cc1ccc(C)c(C(=O)CSc2n[nH]c(C)n2)c1	4	26*	6	2	0	47*
CCOC(=O)C1=C(CSc2nc3c(cc2C#N)CN(C)CC3)OC(N)=C(C#N)C1c1ccc(Cl)cc1 (centres undefined)	1	9	29	12	8	nt
SMILES	TCR CD3 inh	PRMT1 FP inh	HTRA1 inh	ABHD4 inh	SIAE primary	PRMT1 inh conf
COc1cc(C(=O)NCc2nnc(SCC(=O)Nc3nccs3)o2)cc(OC)c1OC	-7	1	2	1	0	nt
COc1ccc(S[C@]2(C(=O)N3CCOCC3)CC(=O)N(C(=O)C3CC3)[C@@H]2c2ccc(OC)cc2)cc1	nt	36*	nt	4	4	27*
Oc1ccc(CNc2ccccc2C(F)(F)F)c2cccnc12	nt	47*	nt	17	4	33*
Cc1ccc(N2C(=O)CC(Sc3nc4ccccc4o3)C2=O)cc1Cl (centres undefined)	8	50*	-36	-11	-8	37*
CCc1c(O)nc(SCC(=O)Nc2nc3ccccc3s2)n(-c2ccccc2)c1=O	3	38*	1	3	0	42*
Cc1nc2c(C)cccn2c(=O)c1NC(=O)c1ccc2c(c1)OCO2	-1	0	4	1	4	nt
Cc1ccc(NC(=O)CSc2nc(O)c(Cc3ccccc3)c(=O)n2-c2ccccc2)cc1	4	33*	-1	0	2	29*
N#CCCCc1cn(-c2cccc(-c3noc4c3C(=O)N(CC(=O)N3CCOCC3)CC4)c2)nn1	nt	-1	nt	1	4	nt
Nc1ccccc1SC(CC(=O)c1ccccc1)c1cccc([N+](=O)[O-])c1 (centres undefined)	0	86*	-13	6	2	57*
Cc1ccc(/C=C/C(=O)NCC2COc3ccccc3O2)o1 (centres undefined)	-2	34*	-9	-3	-15	30*
CCOC(=O)N1C(=O)C[C@](Sc2ccc(OC)cc2)(C(=O)N2CCOCC2)[C@H]1c1ccc(OC)cc1	nt	47*	nt	-2	0	43*
COc1cc(OC)cc(-c2csc(N3CCC(C(N)=O)CC3)n2)c1	nt	-3	nt	5	6	nt
COc1ccc(C2CC(c3cccs3)=NN2S(C)(=O)=O)cc1 (centres undefined)	7	0	4	-4	-8	nt
Cc1cccc(N2C(=O)CC(Sc3nnc(C)s3)C2=O)c1 (centres undefined)	0	61*	-7	-1	5	44*
CSCCOC(=O)C1=C(C)Nc2ccc(C)cc2S1	3	34*	-9	-7	8	17
CC(C)(C)C(=O)OC12CCCN(C1)/C(=C/c1ccccc1)C2 (centres undefined)	nt	0	nt	4	-1	nt
Cc1cc(-n2c(C)cc(C(=O)CSc3ccccn3)c2C)no1	-7	26*	-4	16	6	18
Cc1ccc(C)c(NC(=O)CN2C(=O)C3CC=CCC3C2=O)c1 (centres undefined)	9	1	8	1	0	nt
Cc1ccc(-n2c(N)c(C(=O)N3CCN(C)CC3)sc2=S)cc1	-5	86*	1	1	5	71*
CC(C)(C)OC(=O)N1CCC2CCN(S(C)(=O)=O)CC21 (centres undefined)	-4	6	nt	7	-2	nt
